Assay [1] deals with Adenosine receptor A1 (Mesocricetus auratus). Kind of assay: Loss of [3H]CPX binding to A1 adenosine receptor of DDT1 MF-2 (DDT) cells at 10 uM.
Assay [2] shares this test system. Nature of the assay: Loss of specific binding of [3H]CPX to the A1-adenosine receptor of DDT1 MF-2 (DDT) cells at a concentration of 10 uM.
Assay [3] has as its target T1, Adenosine A2 receptor (Rattus norvegicus, UniProt P29276+P30543). Kind of assay: Inhibition of [3H]NECA binding to A2 adenosine receptor of PC12 cell membranes. To be noted: pc-12.
Assay [4] concerns Adenosine receptor A1 (Mesocricetus auratus). Kind of assay: Loss of specific binding of [3H]CPX to the A1-adenosine receptor of DDT1 MF-2 (DDT) cells at a concentration of 1 uM.
The target of the next assay is Adenosine receptor A1. Nature of the assay: Specific binding of [3H]CPX to the A1-adenosine receptor.
Assay [5] addresses T2, Adenosine receptor A1 (Homo sapiens) (UniProt P30542).
T2 sequence (whole entry): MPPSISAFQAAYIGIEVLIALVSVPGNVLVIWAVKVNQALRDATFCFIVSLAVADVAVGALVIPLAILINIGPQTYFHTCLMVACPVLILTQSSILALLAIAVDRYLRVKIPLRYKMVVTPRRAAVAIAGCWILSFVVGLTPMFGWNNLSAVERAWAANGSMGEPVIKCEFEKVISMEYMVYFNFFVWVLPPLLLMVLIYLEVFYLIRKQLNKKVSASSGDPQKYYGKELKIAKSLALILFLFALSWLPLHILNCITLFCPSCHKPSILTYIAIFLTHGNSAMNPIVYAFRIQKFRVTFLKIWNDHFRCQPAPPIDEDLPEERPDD
Nature of the assay: Loss of [3H]CPX binding to A1 adenosine receptor of DDT1 MF-2 (DDT) cells at 0.01 uM. An outline of the steps: (§1)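 DDT1 MF-2 monolayers, 1 day preconfluent, were exposed to xanthine in HBSS for 2 h at 37 °C, then washed 5 times (3 min each) in ligand-free HBSS. Membranes in 50 mM Tris-HCl pH 7.4 with 5 mM MgCl2 were incubated 2 h at room temperature with 0.06–4 nM [3H]CPX; 10 μM N6-cyclopentyladenosine defined nonspecific binding. Triplicate; Scatchard Bmax versus control.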

For assay [6], the target named is T2, Adenosine receptor A1 (Homo sapiens). Nature of the assay: Loss of [3H]CPX binding to A1 adenosine receptor of DDT1 MF-2 (DDT) cells at 0.05 uM. In a few lines:
as §1

For assay [7], the target named is T1, Adenosine A2 receptor. Nature of the assay: Binding of [3H]NECA to A2 adenosine receptor (post-Xanthine). The format is protein assay.
Assay [8] deals with T2, Adenosine receptor A1 (Homo sapiens). Kind of assay: Loss of [3H]CPX binding to A1 adenosine receptor of DDT1 MF-2 (DDT) cells at 0.1 uM. In a few lines: as §1
In assay [9] the target is T3, Adenosine A2 receptor (Rattus norvegicus) (UniProt P29276+P30543). Kind of assay: Inhibition of [3H]NECA binding to A2 adenosine receptor of PC12 cell membranes at 50 uM. To be noted: PC-12. In a few lines: (§2)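 PC12 monolayers, 1 day preconfluent, were exposed to xanthine in HBSS for 2 h at 37 °C, then washed 7 times (3 min each) in ligand-free HBSS. Membranes in Tris-Mg pH 7.4 were bound 2 h at room temperature with 1–10 nM [3H]NECA plus adenosine deaminase; 10 μM NECA defined nonspecific binding. Triplicate; Scatchard Bmax compared with control.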

For assay [10], the target named is T1, Adenosine A2 receptor. Nature of the assay: Binding of [3H]NECA to A2 adenosine receptor of PC12 cell membranes. To be noted: pc-12. An outline of the steps: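 PC12 cell membranes (0.1–0.2 mg protein) were incubated 2 h at room temperature in 50 mM Tris-HCl pH 7.4 with 5 mM MgCl2, 1 nM [3H]NECA, adenosine deaminase 2 units/mL, and 7–10 xanthine concentrations. Nonspecific binding was set with 10 μM NECA. Bound ligand was separated by filtration and counted by scintillation. Run in triplicate; IC50 from Hill plots.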

The target of assay [11] is T2, Adenosine receptor A1 (Homo sapiens). Kind of assay: Percentage loss of [3H]- CPX binding in cells pretreated with a xanthine derivative at 50 uM. An outline of the steps:
as §1

The target of assay [12] is T3, Adenosine A2 receptor (Rattus norvegicus). Nature of the assay: Loss of [3H]NECA binding to A2 adenosine receptor at 50 uM. Type of assay: protein assay. In a few lines: as §2
Assay [13] deals with T2, Adenosine receptor A1 (Homo sapiens). Kind of assay: Percent loss of [3H]CPX binding to A1 adenosine receptor of DDT1 MF-2 (DDT) cells 10 uM. In a few lines:
as §1

`CCCn1c(=O)c2nc(CNC(=O)c3ccccc3)[nH]c2n(CCC)c1=O` yielded a Loss in assay [1] of 0%.

`CCCn1c(=O)c2nc(CNC(=O)CBr)[nH]c2n(CCC)c1=O` registered a Loss in assay [2] of 17%.

With `CCCn1c(=O)n(CCCOC(=O)c2ccc(S(=O)(=O)F)cc2)c(=O)c2[nH]c(C3CCCC3)nc21`, on Adenosine A2 receptor [3], the IC50 was > 100000 nM.

Consider `CCCn1c(=O)c2nc(-c3ccc(Cl)c([N+](=O)[O-])c3)[nH]c2n(CCC)c1=O`, for which the Loss in assay [2] was 0%.

Take `CCCn1c(=O)c2nc(C3CCCC3)[nH]c2n(CC(C)OC(=O)CBr)c1=O` (centres undefined): the Loss in [4] worked out at 0%.

Turning to `CCCn1c(=O)c2[nH]c(CCCNC(=O)c3cccc(S(=O)(=O)F)c3)nc2n(CCC)c1=O`, the Kd at Adenosine receptor A1 stood at 0.86 nM. In other words, the sub-nanomolar range.

In the case of `CCCn1c(=O)c2nc(CCNC(=O)c3ccc(S(=O)(=O)F)cc3)[nH]c2n(CCC)c1=O`, the Kd at Adenosine receptor A1 came out at 0.74 nM. In assay [2], this compound came in with a Loss of 72%.

Consider `O=C(OCCCn1c(=O)c2nc(C3CCCC3)[nH]c2n(CCCOC(=O)c2ccc(S(=O)(=O)F)cc2)c1=O)c1ccc(S(=O)(=O)F)cc1`, for which the Loss in [2] was 50%.

Compound `CCCn1c(=O)c2nc(CCCNC(=O)c3cccc(S(=O)(=O)F)c3)[nH]c2n(CCC)c1=O` registered a Loss in [2] of 30%.

In the case of `O=C(OCCCn1c(=O)c2[nH]c(C3CCCC3)nc2n(CCCOC(=O)c2ccc(S(=O)(=O)F)cc2)c1=O)c1ccc(S(=O)(=O)F)cc1`, the Kd at Adenosine receptor A1 was determined as 0.82 nM.

In the case of `CCCn1c(=O)c2nc(CCCCCN3C(=O)C=CC3=O)[nH]c2n(CCC)c1=O`, the Loss in assay [2] was 16%.

For the compound `CCCn1c(=O)c2nc(C3CCCC3)[nH]c2n(CCCOC(=O)c2ccc(S(=O)(=O)F)cc2)c1=O`, the Loss is 60% in assay [5] and 74% in assay [6]. Besides, the half-inhibitory concentration (IC50) on Adenosine A2 receptor [3] came to 9000 nM. Also, the Kd on Adenosine A2 receptor [7] is 53 nM.

For the compound `CCCn1c(=O)c2nc(CCCCCNC(=O)CBr)[nH]c2n(CCC)c1=O`, in [2], the Loss was 7%.

Take `CCCn1c(=O)c2nc(NC(=O)c3cccc(S(=O)(=O)F)c3)[nH]c2n(CCC)c1=O`: the Loss in assay [2] amounted to 54%.

For `CCCn1c(=O)c2[nH]c(C3CCCC3)nc2n(CC(C)OC(=O)CBr)c1=O` (centres undefined), the equilibrium dissociation constant (Kd) on Adenosine receptor A1 was found to be 1.1 nM. This counts as single-digit nanomolar.

`CCCn1c(=O)c2nc(CNC(=O)c3ccc(S(=O)(=O)F)cc3)[nH]c2n(CCC)c1=O`: the Loss was determined as 25% in assay [8], 0% in assay [9], 72% in assay [4] and 85% in assay [2]. The same compound registered an IC50 on Adenosine A2 receptor [10] of 49000 nM. For the same compound, on Adenosine A2 receptor [7], the Kd is given as 51 nM.

For the compound `CCCn1c(=O)c2nc(CCNC(=O)CBr)[nH]c2n(CCC)c1=O`, the Loss in [2] amounted to 28%.

Take `CCCn1c(=O)c2nc(C3CCCC3)[nH]c2n(CCCOC(=O)c2cccc(S(=O)(=O)F)c2)c1=O`: the Loss in [4] amounted to 11%.

As to `CCCn1c(=O)c2nc(NC(=O)c3ccc(S(=O)(=O)F)cc3)[nH]c2n(CCC)c1=O`, binding on Adenosine receptor A1 was put at a Kd of 1.1 nM. The same compound registered a Loss in assay [2] of 88%.

On Adenosine receptor A1, `CCCn1c(=O)c2[nH]c(NC(=O)c3cccc(S(=O)(=O)F)c3)nc2n(CCC)c1=O` had a dissociation constant (Kd) of 0.79 nM.

In the case of `CCCn1c(=O)c2nc(C3CCC(OC(=O)c4ccc(S(=O)(=O)F)cc4)C3)[nH]c2n(CCC)c1=O` (centres undefined), the Loss in [4] stood at 16%.

Turning to `CCCn1c(=O)c2nc(CNC(=O)c3cccc(S(=O)(=O)F)c3)[nH]c2n(CCC)c1=O`, the results for the Loss in assay [11], in assay [12] and in assay [13] were 58%, 0% and 38%, respectively. Also, the IC50 on Adenosine A2 receptor [3] was 45000 nM. The same compound showed a Kd on Adenosine A2 receptor [7] of 40 nM.

The compound `CCCn1c(=O)c2nc(CCCNC(=O)c3ccc(S(=O)(=O)F)cc3)[nH]c2n(CCC)c1=O` registered a Loss in assay [12] of 0%. Moreover, the IC50 on Adenosine A2 receptor [3] came to 26000 nM. This compound showed a Kd on Adenosine A2 receptor [7] of 43 nM.
